Source: ChEMBL document CHEMBL1143111, “Synthesis and antimicrobial activity of novel C-linked imidazole glycoconjugates” (Bioorg Med Chem Lett, 2008)
In brackets after ≈: the same amount, converted by molar mass. Activity calls are given as the source filed them. The rule behind the calls is not given here.

Key:
Rhizopus arrhizus = assay: Antifungal activity against Rhizopus oryzae by agar cup diffusion method; format: functional, organism-based
Staphylococcus aureus = assay: Antibacterial activity against Staphylococcus aureus by broth dilution method; format: functional
Summary of the method: (§1)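 Compounds and reference drugs were dissolved as stocks in 50% DMSO–water, then serially diluted twofold with culture medium, with bacterial inoculum added […], and the MIC was determined. Only compounds that gave a growth-inhibition zone in a prior agar cup diffusion screen went on to this broth dilution test.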

Escherichia coli = assay: Antibacterial activity against Escherichia coli by broth dilution method; format: functional; summary of the method: as §1
Pseudomonas aeruginosa = assay: Antibacterial activity against Pseudomonas aeruginosa by broth dilution method; format: functional; summary of the method: as §1
Saccharomyces cerevisiae = assay: Antifungal activity against Saccharomyces cerevisiae by agar cup diffusion method; format: functional, organism-based
Bacillus subtilis = assay: Antibacterial activity against Bacillus subtilis by broth dilution method; format: functional; summary of the method: as §1
Aspergillus niger = assay: Antifungal activity against Aspergillus niger by agar cup diffusion method; format: functional, organism-based
Klebsiella pneumoniae = assay: Antibacterial activity against Klebsiella pneumoniae by broth dilution method; format: functional; summary of the method: as §1
[1] = system: Staphylococcus epidermidis; assay: Antibacterial activity against Staphylococcus epidermidis by broth dilution method; format: functional; summary of the method: as §1
Candida albicans = assay: Antifungal activity against Candida albicans by agar cup diffusion method; format: functional, organism-based
[2] = Inhibition of bovine N-acetyl-beta-D-glucosaminidase; set-up: species or system Bos taurus

| SMILES | Activity (Rhizopus arrhizus) | MIC (Staphylococcus aureus) | MIC (Escherichia coli) | MIC (Pseudomonas aeruginosa) | Activity (Saccharomyces cerevisiae) | MIC (Bacillus subtilis) | Activity (Aspergillus niger) | MIC (Klebsiella pneumoniae) | MIC [1] | Activity (Candida albicans) | Ki [2] |
| --- | --- | --- | --- | --- | --- | --- | --- | --- | --- | --- | --- |
| CC1(C)OC(c2nc(-c3ccccc3)c(-c3ccccc3)n2Cc2ccccc2)[C@H]([C@@H](O)[C@H]2COC(C)(C)O2)O1 (some centres not stated) | inactive | 75 µg/mL (≈ 139 µM) | 75 µg/mL (≈ 139 µM) | 37.5 µg/mL (≈ 69.4 µM) | inactive | 75 µg/mL (≈ 139 µM) | inactive | 75 µg/mL (≈ 139 µM) | 150 µg/mL (≈ 277 µM) | inactive | – |
| OC[C@@H](O)[C@@H](O)[C@@H](O)[C@H](O)c1nc(-c2ccccc2)c(-c2ccccc2)n1Cc1ccccc1 | inactive | 75 µg/mL (≈ 163 µM) | 75 µg/mL (≈ 163 µM) | 75 µg/mL (≈ 163 µM) | inactive | 75 µg/mL (≈ 163 µM) | inactive | 75 µg/mL (≈ 163 µM) | 75 µg/mL (≈ 163 µM) | inactive | – |
| CC(=O)N[C@H]1c2nc(CC(=O)O)cn2[C@H](CO)[C@H](O)[C@@H]1O [NAGSTATIN] | – | – | – | – | – | – | – | – | – | – | 4 nM |
| CN[C@@H]1[C@H](O[C@H]2[C@H](O[C@H]3[C@H](O)[C@@H](O)[C@H](N=C(N)N)[C@@H](O)[C@@H]3N=C(N)N)O[C@@H](C)[C@]2(O)C=O)O[C@@H](CO)[C@H](O)[C@H]1O (stereo in doubt) [STREPTOMYCIN] | – | 1.56 µg/mL (≈ 2.69 µM) | 2.35 µg/mL (≈ 4.04 µM) | 3.12 µg/mL (≈ 5.37 µM) | – | 6.25 µg/mL (≈ 10.7 µM) | – | 3.12 µg/mL (≈ 5.37 µM) | 1.56 µg/mL (≈ 2.69 µM) | – | – |
| Cc1ccc(-n2c([C@H]3O[C@@H]4OC(C)(C)O[C@@H]4[C@H]4OC(C)(C)O[C@H]43)nc(-c3ccccc3)c2-c2ccccc2)cc1 | inactive | 37.5 µg/mL (≈ 69.6 µM) | 75 µg/mL (≈ 139 µM) | 75 µg/mL (≈ 139 µM) | inactive | 37.5 µg/mL (≈ 69.6 µM) | inactive | 75 µg/mL (≈ 139 µM) | 75 µg/mL (≈ 139 µM) | inactive | – |
| Cc1cccc(-n2c(C3OC(C)(C)O[C@H]3[C@@H](O)[C@H]3COC(C)(C)O3)nc(-c3ccccc3)c2-c2ccccc2)c1 (some centres not stated) | inactive | 150 µg/mL (≈ 277 µM) | 75 µg/mL (≈ 139 µM) | 37.5 µg/mL (≈ 69.4 µM) | inactive | 150 µg/mL (≈ 277 µM) | inactive | 150 µg/mL (≈ 277 µM) | 75 µg/mL (≈ 139 µM) | inactive | – |
| CC1(C)O[C@H]2O[C@H](c3nc(-c4ccccc4)c(-c4ccccc4)n3Cc3ccccc3)[C@H](O)[C@H]2O1 | inactive | 150 µg/mL (≈ 320 µM) | 150 µg/mL (≈ 320 µM) | 37.5 µg/mL (≈ 80 µM) | inactive | 150 µg/mL (≈ 320 µM) | inactive | 75 µg/mL (≈ 160 µM) | 150 µg/mL (≈ 320 µM) | inactive | – |
| Cc1ccc(-n2c([C@H]3COC(C)(C)O3)nc(-c3ccccc3)c2-c2ccccc2)cc1 | inactive | 150 µg/mL (≈ 365 µM) | 75 µg/mL (≈ 183 µM) | 150 µg/mL (≈ 365 µM) | inactive | 150 µg/mL (≈ 365 µM) | inactive | 75 µg/mL (≈ 183 µM) | 75 µg/mL (≈ 183 µM) | inactive | – |
| CC1(C)OC[C@H](c2nc(-c3ccccc3)c(-c3ccccc3)n2-c2ccc(F)cc2)O1 | inactive | 75 µg/mL (≈ 181 µM) | 37.5 µg/mL (≈ 90.5 µM) | 37.5 µg/mL (≈ 90.5 µM) | inactive | 75 µg/mL (≈ 181 µM) | inactive | 75 µg/mL (≈ 181 µM) | 75 µg/mL (≈ 181 µM) | inactive | – |
| Cc1ccc(-n2c(C3OC(C)(C)O[C@H]3[C@@H](O)[C@H]3COC(C)(C)O3)nc(-c3ccccc3)c2-c2ccccc2)cc1 (some centres not stated) | inactive | 75 µg/mL (≈ 139 µM) | 75 µg/mL (≈ 139 µM) | 75 µg/mL (≈ 139 µM) | inactive | 75 µg/mL (≈ 139 µM) | inactive | 75 µg/mL (≈ 139 µM) | 150 µg/mL (≈ 277 µM) | inactive | – |
| CC1(C)OC(c2nc(-c3ccccc3)c(-c3ccccc3)n2-c2ccc(F)cc2)[C@H]([C@@H](O)[C@H]2COC(C)(C)O2)O1 (some centres not stated) | inactive | 150 µg/mL (≈ 275 µM) | 75 µg/mL (≈ 138 µM) | 75 µg/mL (≈ 138 µM) | inactive | 150 µg/mL (≈ 275 µM) | inactive | 75 µg/mL (≈ 138 µM) | 150 µg/mL (≈ 275 µM) | inactive | – |
